Experiments:
MLL1 SET domain [1] = target: T1, MLL1 SET domain (Homo sapiens, UniProt Q03164); assay: saturation-transfer difference; type: binding; conditions: Supplementary Figure 2
[2] = target: T2, trimeric MLL1 complex (MLL1, RbBP5 and WDR5) (Homo sapiens, UniProt Q03164); assay: FL-NAH fluorescence polarization saturation binding, trimeric complex
pentameric MLL1 complex [3] = target: T3, pentameric MLL1 complex (Homo sapiens, UniProt Q03164); assay: FL-NAH fluorescence polarization saturation binding, pentameric complex
tetrameric MLL1 complex [4] = target: T4, tetrameric MLL1 complex (Homo sapiens, UniProt Q03164); assay: FL-NAH fluorescence polarization saturation binding, tetrameric complex
T4 sequence (Q03164 3829-3945): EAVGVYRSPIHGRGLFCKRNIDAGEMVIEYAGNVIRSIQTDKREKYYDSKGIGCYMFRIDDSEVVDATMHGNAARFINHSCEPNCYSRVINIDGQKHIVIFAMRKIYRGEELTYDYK
T4 sequence (Q15291 whole entry, further chain, the tested form may be a part): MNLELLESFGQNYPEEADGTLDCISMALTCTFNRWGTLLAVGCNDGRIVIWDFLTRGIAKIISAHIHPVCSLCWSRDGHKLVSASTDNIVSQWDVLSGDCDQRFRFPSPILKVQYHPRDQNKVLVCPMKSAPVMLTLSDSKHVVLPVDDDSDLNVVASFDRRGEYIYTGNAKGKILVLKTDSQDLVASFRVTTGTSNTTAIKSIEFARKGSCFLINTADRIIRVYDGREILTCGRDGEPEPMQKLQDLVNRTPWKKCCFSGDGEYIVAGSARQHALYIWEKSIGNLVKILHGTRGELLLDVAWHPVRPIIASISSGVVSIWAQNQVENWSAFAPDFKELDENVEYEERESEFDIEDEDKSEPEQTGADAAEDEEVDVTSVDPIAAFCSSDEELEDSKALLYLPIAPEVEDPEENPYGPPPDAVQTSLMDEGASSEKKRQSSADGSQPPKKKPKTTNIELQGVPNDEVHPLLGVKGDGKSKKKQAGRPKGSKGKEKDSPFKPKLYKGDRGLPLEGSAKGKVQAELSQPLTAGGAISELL
T4 sequence (Q9UBL3 whole entry, further chain, the tested form may be a part): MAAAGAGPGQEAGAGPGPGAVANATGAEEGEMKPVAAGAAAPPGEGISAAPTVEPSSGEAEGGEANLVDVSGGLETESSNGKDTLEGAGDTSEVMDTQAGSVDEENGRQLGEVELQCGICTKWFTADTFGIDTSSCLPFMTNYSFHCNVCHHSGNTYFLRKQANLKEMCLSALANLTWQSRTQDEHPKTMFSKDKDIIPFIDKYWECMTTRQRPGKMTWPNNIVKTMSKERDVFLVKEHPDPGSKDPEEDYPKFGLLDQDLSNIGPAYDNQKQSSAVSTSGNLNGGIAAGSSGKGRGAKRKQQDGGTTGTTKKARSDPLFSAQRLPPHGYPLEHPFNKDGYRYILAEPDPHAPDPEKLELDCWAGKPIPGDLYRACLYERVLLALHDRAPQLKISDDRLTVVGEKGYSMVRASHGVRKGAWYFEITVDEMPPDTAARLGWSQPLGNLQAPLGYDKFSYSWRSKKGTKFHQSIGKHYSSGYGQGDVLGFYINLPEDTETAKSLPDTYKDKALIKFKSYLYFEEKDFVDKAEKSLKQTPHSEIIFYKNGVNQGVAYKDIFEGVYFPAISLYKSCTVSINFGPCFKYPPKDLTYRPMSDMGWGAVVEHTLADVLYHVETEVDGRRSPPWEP

MLL1 SET domain [5] = target: T1, MLL1 SET domain; assay: differential static light scattering; type: binding; conditions: Supplementary Figure 3
MLL1 SET domain [6] = target: T1, MLL1 SET domain; assay: FL-NAH fluorescence polarization saturation binding, isolated SET domain; conditions: SET Only
How it was run: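 The isolated MLL1 SET domain was titrated in increasing concentrations against 50 nM fluorescein-azaadenosylhomocysteine probe. Buffer was 20 mM Tris pH 8.0, 0.01% Triton X-100, 5 mM DTT. Incubation was 30 min at ambient temperature. FP was read at ex 485/em 528 nm. Kd and ΔFPmax came from nonlinear least-squares single-site saturation fit of ΔFP. Mean ± SD, three independent experiments.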

[7] = target: T2, trimeric MLL1 complex (MLL1, RbBP5 and WDR5); assay: FL-NAH displacement FP assay, trimeric complex; type: binding; conditions: for Hill Slope: Trimeric complex, FL-NAH displacement curve
pentameric MLL1 complex [8] = target: T3, pentameric MLL1 complex; assay: FL-NAH displacement FP assay, pentameric complex; type: binding; conditions: for Hill Slope: Pentameric complex, FL-NAH displacement curve
MLL1 SET domain [9] = target: T1, MLL1 SET domain; assay: FL-NAH displacement FP assay, isolated SET domain; type: binding; conditions: for Hill Slope: SET Only, FL-NAH displacement curve
tetrameric MLL1 complex [10] = target: T4, tetrameric MLL1 complex; assay: FL-NAH displacement FP assay, tetrameric complex; type: binding; conditions: for Hill Slope: Tetrameric complex, FL-NAH displacement curve
How it was run: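 The tetrameric MLL1 complex was diluted to its own Kd (probe) concentration. It was then incubated 30 min at ambient temperature with 50 nM fluorescein-azaadenosylhomocysteine probe and increasing concentrations of test compound. Buffer was 20 mM Tris pH 8.0, 0.01% Triton X-100, 5 mM DTT. FP was read at ex 485/em 528 nm, in mP. Kdisp and Hill coefficient came from nonlinear least-squares sigmoidal fit. Mean ± SD, ≥3 independent experiments.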

[11] = polarization expressed in mP (methods)

T1 sequence (Q03164 3829-3945 limits assumed): as the sequence (Q03164 3829-3945) above

Compound | binding to MLL1 SET domain alone by STD NMR (MLL1 SET domain [1]) | Kd ([2]; 50 nM FL-NAH, FP after 30 min) | ΔFPmax [2, 11] | Kd (pentameric MLL1 complex [3]; 50 nM FL-NAH, FP after 30 min) | ΔFPmax (pentameric MLL1 complex [3]; [11]) | Kd (tetrameric MLL1 complex [4]; 50 nM FL-NAH, FP after 30 min) | ΔFPmax (tetrameric MLL1 complex [4]; [11]) | binding to MLL1 SET domain alone by differential static light scattering (MLL1 SET domain [5]) | Kd (MLL1 SET domain [6]; 50 nM FL-NAH, FP after 30 min) | ΔFPmax (MLL1 SET domain [6]; [11]) | IC50 [7] | Hill Slope [7] | IC50 (pentameric MLL1 complex [8]) | Hill Slope (pentameric MLL1 complex [8]) | IC50 (MLL1 SET domain [9]) | Hill Slope (MLL1 SET domain [9]) | IC50 (tetrameric MLL1 complex [10]) | Hill Slope (tetrameric MLL1 complex [10]) | increase in potency of FL-NAH displacement, pentameric complex relative to the isolated SET domain (pentameric MLL1 complex [8]; pentameric vs isolated SET domain)
Nc1ncnc2c1ncn2[C@@H]1O[C@H](CN(CC[C@H](N)C(=O)O)Cc2cn(CCNC(=O)c3ccc4c(c3)C(=O)OC43c4ccc(O)cc4Oc4cc(O)ccc43)nn2)[C@@H](O)[C@H]1O [FL-NAH, fluorescein linked with N-adenosylhomocysteine] | confirmed | 7000 ± 3000 nM | 260 ± 40 | 200 ± 30 nM | 270 ± 20 | 1400 ± 400 nM | 300 ± 30 | confirmed | 1000 ± 100 nM | 240 ± 3 |  |  |  |  |  |  |  |  | 
C[S+](CC[C@H](N)C(=O)[O-])C[C@H]1O[C@@H](n2cnc3c(N)ncnc32)[C@H](O)[C@@H]1O (stereo partly shown) [SAM, S-adenosylmethionine] |  |  |  |  |  |  |  |  |  |  | 7000 ± 1000 nM | −1.6 ± 0.4 | 1000 ± 200 nM | −1.6 ± 0.3 | 14000 ± 2000 nM | −1.2 ± 0.1 | 1000 ± 100 nM | −1.7 ± 0.2 | 
Nc1ncnc2c1ncn2[C@@H]1O[C@H](CSCC[C@H](N)C(=O)O)[C@@H](O)[C@H]1O [SAH] |  |  |  |  |  |  |  |  |  |  |  | −1.5 ± 0.3 |  | −1.4 ± 0.3 |  | −0.9 ± 0.2 |  | −1.9 ± 0.1 | 20 fold
Nc1ncnc2c1ncn2[C@@H]1O[C@H](C[C@@H](N)CC[C@H](N)C(=O)O)[C@@H](O)[C@H]1O [Sinefungin, sinefungin] |  |  |  |  |  |  |  |  |  |  | 10000 ± 2500 nM | −1.1 ± 0.3 | 500 ± 100 nM | −1.1 ± 0.3 | 9000 ± 200 nM | −0.9 ± 0.1 | 2000 ± 200 nM | −1.2 ± 0.1 | 
